Measurements from ChEMBL document CHEMBL1128543, “Computer-aided design and synthesis of 5-substituted tryptamines and their pharmacology at the 5-HT1D receptor: discovery of compounds with potential anti-migraine properties” (J Med Chem, 1995).

Columns and labels:
Conditions in all cases: Oryctolagus cuniculus
[1] = biological target: 5-hydroxytryptamine receptor 1D (Homo sapiens) (UniProt P28221); assay: The compound was tested for binding affinity against 5-HT1D receptor
Outline: (§1)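 Rabbit saphenous vein rings (male New Zealand White; 4–5 mm) mounted on tungsten wires in Krebs–Henseleit buffer, pH 7.4, 37 °C, gassed with 95% O2/5% CO2, at 2 g passive force. Pretreated for 30 min with pargyline (500 μM) and phenoxybenzamine (0.3 μM), then washed. Cumulative 5-HT curve, then after 60 min a test agonist curve. Potency is p[A50]; α is test maximum/5-HT maximum; n ≥ 3.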

[2] = biological target: 5-hydroxytryptamine receptor 2A (Homo sapiens) (UniProt P28223)
[3] = biological target: 5-hydroxytryptamine receptor 1D (Homo sapiens) (UniProt P28221); assay: The compound was tested for intrinsic activity against 5-HT1D receptor; outline: as §1

Sequence of 5-hydroxytryptamine receptor 2A (Homo sapiens) (P28223 whole entry): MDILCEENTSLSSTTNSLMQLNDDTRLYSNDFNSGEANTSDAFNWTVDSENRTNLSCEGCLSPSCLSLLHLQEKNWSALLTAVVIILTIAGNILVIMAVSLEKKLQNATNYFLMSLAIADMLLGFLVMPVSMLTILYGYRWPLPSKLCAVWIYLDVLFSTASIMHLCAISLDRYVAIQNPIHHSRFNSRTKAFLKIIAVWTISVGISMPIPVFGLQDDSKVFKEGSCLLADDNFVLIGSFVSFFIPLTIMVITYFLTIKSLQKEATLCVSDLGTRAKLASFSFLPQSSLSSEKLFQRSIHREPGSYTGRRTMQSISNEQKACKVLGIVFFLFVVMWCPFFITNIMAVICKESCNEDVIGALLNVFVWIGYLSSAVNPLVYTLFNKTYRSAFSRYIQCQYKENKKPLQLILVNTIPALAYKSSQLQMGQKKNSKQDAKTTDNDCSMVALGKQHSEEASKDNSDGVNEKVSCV
Sequence of 5-hydroxytryptamine receptor 1D (Homo sapiens) (P28221 whole entry): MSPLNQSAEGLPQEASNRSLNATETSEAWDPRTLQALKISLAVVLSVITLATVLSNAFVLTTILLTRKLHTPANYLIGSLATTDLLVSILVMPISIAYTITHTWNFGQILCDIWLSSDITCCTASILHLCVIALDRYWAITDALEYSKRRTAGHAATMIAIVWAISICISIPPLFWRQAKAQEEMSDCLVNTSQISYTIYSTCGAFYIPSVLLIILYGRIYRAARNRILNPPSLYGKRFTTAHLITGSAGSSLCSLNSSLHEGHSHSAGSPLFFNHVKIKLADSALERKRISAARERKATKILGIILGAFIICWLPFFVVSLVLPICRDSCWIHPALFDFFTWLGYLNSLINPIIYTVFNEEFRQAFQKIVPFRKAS

| SMILES | p[A50] [1] | p[A50] [2] | Intrinsic activity [3] |
| --- | --- | --- | --- |
| O=C(c1ccc(F)cc1)C1CCN(CCn2c(=O)[nH]c3ccccc3c2=O)CC1 | 6 | 9.1 |  |
| CS(=O)(=O)Nc1ccc(CC2NC(=O)N(CCc3ccc4[nH]cc(CCN)c4c3)C2=O)cc1 (stereo not drawn) | 7.4 | 5.2 | 0.8 |
| NCCc1c[nH]c2ccc(CCC3NC(=O)N(Cc4ccccc4)C3=O)cc12 (stereo not drawn) | 6.7 | < 4.5 | 0.9 |
| CCC(CO)NC(=O)[C@H]1C=C2c3cccc4c3c(cn4C)CC2N(C)C1 (stereo partly drawn) | 6.7 |  | 0.64 |
| NCCc1c[nH]c2ccc(CC3NC(=O)N(Cc4cccc(NC(=O)c5ccccc5)c4)C3=O)cc12 (stereo not drawn) | 7.3 | 4.6 | 0.85 |
| NCCc1c[nH]c2ccc(C(N)=O)cc12 | 8.1 | 5.9 | 0.84 |
| O=C(CCCN1CCC2(CC1)C(=O)NCN2c1ccccc1)c1ccc(F)cc1 | 5.8 | 9.7 |  |
| CN1C(=O)N(Cc2ccccc2)C(=O)C1Cc1ccc2[nH]cc(CCN)c2c1 (stereo not drawn) | 6 | < 4.5 | 1 |
| CCCNC(=O)c1cccc(CN2C(=O)NC(Cc3ccc4[nH]cc(CCN)c4c3)C2=O)c1 (stereo not drawn) | 6.8 | 4.5 | 0.99 |
| CN(C)CCc1c[nH]c2ccc(CC3NC(=O)N(Cc4cccc(NC(=O)c5ccccc5)c4)C3=O)cc12 (stereo not drawn) | 6.3 | 5 | 0.55 |
| COC(=O)c1ccc(CC2NC(=O)N(CCc3ccc4[nH]cc(CCN)c4c3)C2=O)cc1 (stereo not drawn) | 7.3 | < 4.5 | 0.7 |
| CS(=O)(=O)Nc1ccc(C[C@H]2NC(=O)N(CCc3ccc4[nH]cc(CCN)c4c3)C2=O)cc1 | 7.1 | 5.3 | 0.7 |
| O=C1CC2(CCCC2)CS(=O)(=O)N1CCCCN1CCN(c2ncccn2)CC1 | 4.9 | 5.1 |  |
| CN(C)CCc1c[nH]c2ccc(O)cc12 | 7.3 | 6.8 | 0.92 |
| O=C1NCN(c2ccccc2)C12CCN(CC1COc3ccccc3O1)CC2 (stereo not drawn) | 5.1 | 6.2 |  |
| NCCc1c[nH]c2ccc(CC3NC(=O)N(Cc4ccccc4)C3=O)cc12 (stereo not drawn) | 6.1 | 4 | 0.72 |
| CC(=O)Nc1cccc(CC2NC(=O)N(CCc3ccc4[nH]cc(CCN)c4c3)C2=O)c1 (stereo not drawn) | 7 | < 4.5 | 0.7 |
| NCCc1c[nH]c2ccccc12 | 6.9 | 6.1 | 0.86 |
| CN(C)CCc1c[nH]c2ccc(C[C@H]3CNC(=O)N3C)cc12 | 7 | < 4.5 | 1 |
| CN(C)CCc1c[nH]c2ccc(CC3NC(=O)N(Cc4ccccc4)C3=O)cc12 (stereo not drawn) | 5.6 | < 4.5 |  |
| CN1C(=O)NC(Cc2ccc3[nH]cc(CCN)c3c2)C1=O (stereo not drawn) | 4.8 | 4 |  |
| CC(=O)Nc1cccc(CC2NC(=O)N(CCc3ccc4[nH]cc(CCN(C)C)c4c3)C2=O)c1 (stereo not drawn) | 7.2 | < 4.5 | 0.6 |
| CN(C)CCc1c[nH]c2ccc(CC3NC(=O)N(Cc4ccc(Oc5ccccc5)cc4)C3=O)cc12 (stereo not drawn) | 7.4 | 4.7 | 0.79 |
| CNCCc1c[nH]c2ccc(CCN3C(=O)CNC3=O)cc12 | 6.7 | < 4.5 | 0.7 |

| SMILES | p[A50] [1] | p[A50] [2] | Intrinsic activity [3] |
| --- | --- | --- | --- |
| CN1C(=O)NC[C@@H]1Cc1ccc2[nH]cc(CCN)c2c1 | 6.9 | 5 | 0.88 |
| CS(=O)(=O)Nc1cccc(CC2NC(=O)N(CCc3ccc4[nH]cc(CCN)c4c3)C2=O)c1 (stereo not drawn) | 7.2 | < 4.5 | 0.8 |
| NCCc1c[nH]c2ccc(CC3NC(=O)N(Cc4ccc(-c5ccccc5)cc4)C3=O)cc12 (stereo not drawn) | 6.7 |  | 0.6 |
| NCCc1c[nH]c2ccc(CC3NC(=O)N(CCCc4ccccc4)C3=O)cc12 (stereo not drawn) | 6.6 | < 4.5 | 0.93 |
| CNS(=O)(=O)Cc1ccc2[nH]cc(CCN(C)C)c2c1 | 6.6 |  | 0.83 |
| CN1C(=O)N(Cc2ccccc2)CC1Cc1ccc2[nH]cc(CCN)c2c1 (stereo not drawn) | 7.5 | 5 |  |
| CN(C)CCc1c[nH]c2ccc(CCC3NC(=O)N(Cc4ccccc4)C3=O)cc12 (stereo not drawn) | 6.3 | 5.9 | 0.2 |
| Cn1c(Cc2ccc3[nH]cc(CCN)c3c2)cn(Cc2ccccc2)c1=O | 7.1 | 6.3 | 0.95 |
| NCCc1c[nH]c2ccc(CC3NC(=O)N(Cc4ccc(C(=O)Nc5ccccc5)cc4)C3=O)cc12 (stereo not drawn) | 5.9 | 4.5 | 0.7 |
| NCCc1c[nH]c2ccc(CC3NC(=O)N(Cc4cccc(Oc5ccccc5)c4)C3=O)cc12 (stereo not drawn) | 7.4 | 4.7 | 0.79 |
| NCCc1c[nH]c2ccc(CC3NC(=O)N(Cc4cccc(C(=O)Nc5ccccc5)c4)C3=O)cc12 (stereo not drawn) | 6.6 | 3.9 | 0.53 |
| O=C1CC2(CCCC2)CC(=O)N1CCCCN1CCN(c2ncccn2)CC1 | 4.5 |  |  |
| Cc1ccc2[nH]cc(CCN)c2c1 | 6.1 | 6.2 | 1 |
| CN(C)CCc1c[nH]c2ccc(CCN3C(=O)CNC3=O)cc12 | 6.1 | < 4.5 | 0.5 |
| COc1ccc2[nH]cc(C3=CCNCC3)c2c1 | 7.1 |  | 0.89 |
| CN(C)CCc1c[nH]c2ccc(CC3NC(=O)N(CCc4ccccc4)C3=O)cc12 (stereo not drawn) | 6 |  | 0.39 |
| CN(C)CCc1c[nH]c2ccc(CCN3C(=O)NC(Cc4ccc([N+](=O)[O-])cc4)C3=O)cc12 (stereo not drawn) | 6.8 | < 4.5 | 0.6 |
| CN(C)CCc1c[nH]c2ccc(CCN3C(=O)N[C@@H](Cc4ccc(NS(C)(=O)=O)cc4)C3=O)cc12 | 7.4 | < 4.5 | 0.6 |
| C[C@@H](CO)NC(=O)[C@@H]1C=C2c3cccc4[nH]cc(c34)C[C@H]2N(C)C1 | 9 |  | 0.9 |
| CNCCc1c[nH]c2ccc(CCN3C(=O)NC(Cc4cccc(NC(C)=O)c4)C3=O)cc12 (stereo not drawn) | 6.9 | < 4.5 | 0.6 |
| NCCc1c[nH]c2ccc(CC3NC(=O)N(CCc4ccccc4)C3=O)cc12 (stereo not drawn) | 6.7 | 4.5 | 0.67 |
| CC(=O)Nc1ccc(CN2C(=O)NC(Cc3ccc4[nH]cc(CCN)c4c3)C2=O)cc1 (stereo not drawn) | 5.8 |  | 0.81 |
| CN(C)CCc1c[nH]c2ccc(CCN3C(=O)NC(Cc4ccc(NS(C)(=O)=O)cc4)C3=O)cc12 (stereo not drawn) | 7.4 | < 4.5 | 0.6 |
| CNC(=O)c1cccc(CN2C(=O)NC(Cc3ccc4[nH]cc(CCN)c4c3)C2=O)c1 (stereo not drawn) | 5.8 | 4.3 | 0.71 |
